The source of these data is publication PMC3243070 (European Journal of Medicinal Chemistry, 2011).

The target of one assay is kidney FAR. The following applies: cited from earlier work.
Assay [1] has as its target T1, bovine folate binding protein (FBP) (Bos taurus, UniProt P02702). The gist of the method: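 Bovine milk FBP amide-coupled to a CM5 chip (9.5 ng/mm2). Ligands injected in HBS-EP at 30 µL/min (monovalent) or 50 µL/min (dendrimer conjugates). Chip regenerated with 10 mM glycine-HCl pH 2.5. Reference channel subtracted. kon and koff from Langmuir fits, with mass-transport effects checked. KD = koff/kon, averaged over ≥3 measurement sets per concentration with χ2 < 5.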

The target of assay [2] is T1, bovine folate binding protein (FBP). The following applies: SPR, earlier study; cited from earlier work. On the technique in general: Surface plasmon resonance follows binding to a sensor surface in real time, without labels.

pKd: −log10 of the molar value.

T1 sequence (P02702 20-241): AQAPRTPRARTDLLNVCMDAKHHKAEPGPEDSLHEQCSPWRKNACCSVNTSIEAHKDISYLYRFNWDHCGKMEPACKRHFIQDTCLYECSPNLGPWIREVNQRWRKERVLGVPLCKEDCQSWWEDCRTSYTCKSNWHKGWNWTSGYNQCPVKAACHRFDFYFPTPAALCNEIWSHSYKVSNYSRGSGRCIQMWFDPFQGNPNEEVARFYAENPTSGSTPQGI

By pKd is commonly meant −log10 of the Kd, conventionally taken in molar units. One may read the koff as a measure of how fast the partners let go of each other. A lower koff goes with slow dissociation. The kon is the rate constant with which the complex forms. In the case of `Nc1nc2ncc(CNc3ccc(C(=O)N[C@@H](CCC(=O)O)C(=O)O)cc3)nc2c(=O)[nH]1` [FA, folic acid], the pKd on kidney FAR is roughly 9.00; in assay [2], 5.30. In assay [1], the koff was 0.012 s⁻¹. The molecule also registered an association rate constant (kon) in assay [1] of 1100 M⁻¹ s⁻¹.

Regarding `CN(Cc1cnc2nc(N)nc(N)c2n1)c1ccc(C(=O)N[C@@H](CCC(=O)O)C(=O)O)cc1` [MTX, methotrexate], on kidney FAR, the pKd was 7.00 to 7.70. In addition, the “affinity lower than that of FA” value in assay [1] (from the SPR KD values) was “≈ 2 fold”.
